# Measurements reported in ChEMBL document CHEMBL4261566, “New application of tiplaxtinin as an effective FtsZ-targeting chemotype for an antimicrobial study” (2017).
# Active and inactive are the calls of the source. The calls are words filed in the database; no cut-off is given here.
# Assays:
# Enterococcus faecium [1] = assay: Antibacterial activity against vancomycin-resistant Enterococcus faecium ATCC 700221 after 18 hrs by broth microdilution method; assay type: functional; conditions: ATCC 700221, 18 h
# Staphylococcus aureus [2] = assay: Antibacterial activity against methicillin-resistant Staphylococcus aureus ATCC 43300 after 18 hrs by broth microdilution method; assay type: functional; conditions: ATCC 43300, 18 h
# Staphylococcus aureus [3] = assay: Antibacterial activity against methicillin-resistant Staphylococcus aureus ATCC BAA-1747 after 18 hrs by broth microdilution method; assay type: functional; conditions: ATCC BAA-1747, 18 h
# Staphylococcus aureus [4] = assay: Antibacterial activity against Staphylococcus aureus ATCC 29213 after 18 hrs by broth microdilution method; assay type: functional; conditions: ATCC 29213, 18 h
# Staphylococcus aureus [5] = assay: Antibacterial activity against methicillin-resistant Staphylococcus aureus ATCC 33592 after 18 hrs by broth microdilution method; assay type: functional; conditions: ATCC 33592, 18 h
# [6] = target: T1, Cell division protein FtsZ (Staphylococcus aureus) (UniProt P0A031); assay: Induction of recombinant Staphylococcus aureus FtsZ polymerization at 10 ug/ml by 90degree light scattering-based fluorescence spectrometric analysis
# T1 sequence (whole entry): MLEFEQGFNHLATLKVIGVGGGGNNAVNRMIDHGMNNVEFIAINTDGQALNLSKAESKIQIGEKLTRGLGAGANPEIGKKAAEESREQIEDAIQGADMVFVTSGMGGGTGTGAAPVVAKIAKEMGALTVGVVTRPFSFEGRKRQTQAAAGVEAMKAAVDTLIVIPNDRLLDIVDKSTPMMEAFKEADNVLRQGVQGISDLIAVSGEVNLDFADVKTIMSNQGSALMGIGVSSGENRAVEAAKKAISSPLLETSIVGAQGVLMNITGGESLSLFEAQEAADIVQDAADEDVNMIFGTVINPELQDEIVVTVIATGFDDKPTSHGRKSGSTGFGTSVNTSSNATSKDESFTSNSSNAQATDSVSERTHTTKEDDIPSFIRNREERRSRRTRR
# In short: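 Recombinant S. aureus FtsZ cloned, overexpressed and purified. Polymerization followed over time by 90° light scattering in a thermostatically controlled fluorescence spectrometer, read as absorbance at 600 nm. Profiles recorded with and without compound. Methicillin served as the non-FtsZ-targeting control antibiotic.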
# Escherichia coli = assay: Antibacterial activity against Escherichia coli ATCC 25922 after 18 hrs by broth microdilution method; assay type: functional; conditions: ATCC 25922, 18 h
# [7] = system: Staphylococcus epidermidis; assay: Antibacterial activity against Staphylococcus epidermidis ATCC 12228 after 18 hrs by broth microdilution method; assay type: functional; conditions: ATCC 12228, 18 h
# Staphylococcus aureus [8] = assay: Antibacterial activity against methicillin-resistant Staphylococcus aureus USA300 417 after 18 hrs by broth microdilution method; assay type: functional; conditions: USA300 417, 18 h
# Pseudomonas aeruginosa = assay: Antibacterial activity against Pseudomonas aeruginosa ATCC BAA-2108 after 18 hrs by broth microdilution method; assay type: functional; conditions: ATCC BAA-2108, 18 h
# Staphylococcus aureus [9] = assay: Antibacterial activity against methicillin-resistant Staphylococcus aureus ATCC 33591 after 18 hrs by broth microdilution method; assay type: functional; conditions: ATCC 33591, 18 h
# Staphylococcus aureus [10] = assay: Antibacterial activity against methicillin-resistant Staphylococcus aureus ATCC BAA-1720 after 18 hrs by broth microdilution method; assay type: functional; conditions: ATCC BAA-1720, 18 h
# Bacillus subtilis [11] = assay: Antibacterial activity against Bacillus subtilis 168 after 18 hrs by broth microdilution method; assay type: functional; conditions: subsp. subtilis str. 168, 18 h
# Klebsiella pneumoniae = assay: Antibacterial activity against Klebsiella pneumoniae ATCC BAA-1144 after 18 hrs by broth microdilution method; assay type: functional; conditions: ATCC BAA-1144, 18 h
# Enterococcus faecium [12] = assay: Antibacterial activity against Enterococcus faecium ATCC 49624 after 18 hrs by broth microdilution method; assay type: functional; conditions: ATCC 49624, 18 h
# Staphylococcus aureus [13] = assay: Antibacterial activity against methicillin-resistant Staphylococcus aureus USA300 2690 after 18 hrs by broth microdilution method; assay type: functional; conditions: USA300 2690, 18 h
# Staphylococcus aureus [14] = assay: Antibacterial activity against methicillin-resistant Staphylococcus aureus ATCC BAA-1717 after 18 hrs by broth microdilution method; assay type: functional; conditions: ATCC BAA-1717, 18 h
# Enterococcus faecalis = assay: Antibacterial activity against Enterococcus faecalis ATCC 29212 after 18 hrs by broth microdilution method; assay type: functional; conditions: ATCC 29212, 18 h
# Staphylococcus aureus [15] = assay: Antibacterial activity against Staphylococcus aureus ATCC 29247 after 18 hrs by broth microdilution method; assay type: functional; conditions: ATCC 29247, 18 h
# Staphylococcus aureus [16] = assay: Antibacterial activity against methicillin-resistant Staphylococcus aureus ATCC BAA-41 after 18 hrs by broth microdilution method; assay type: functional; conditions: ATCC BAA-41, 18 h
# Bacteria = assay: Induction of bacterial GFP-fused FtsZ polymerization expressed in Bacillus subtilis 168 assessed as misformation of Z-ring at 2 ug/ml after 4 hrs by fluorescence microscopic method
# In short: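 B. subtilis 168 carrying a GFP–FtsZ construct was treated with compound or with DMSO as control. Z-ring formation was then examined by fluorescence microscopy.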
# [17] = target: T1, Cell division protein FtsZ (Staphylococcus aureus); assay: Induction of recombinant Staphylococcus aureus FtsZ polymerization by 90degree light scattering-based fluorescence spectrometric analysis
# In short: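 S. aureus FtsZ was cloned, overexpressed and purified. Polymerization was followed over time by 90° light scattering in a thermostatically controlled fluorescence spectrometer, […] change at 600 nm. Compound was tested at 2 to 8 μg mL–1 against a no-compound profile. Methicillin served as the non-FtsZ-targeting control antibiotic.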
# [18] = target: T1, Cell division protein FtsZ (Staphylococcus aureus); assay: Inhibition of recombinant Staphylococcus aureus FtsZ GTPase activity preincubated for 10 mins followed by GTP addition and measured after 30 mins
# Bacillus subtilis [19] = assay: Bactericidal activity against Bacillus subtilis 168 assessed as reduction in bacterial load at MIC to 4 times MIC after 24 hrs relative to control; assay type: functional, subsp. subtilis str. 168
# In short: (§1)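 Time-kill assay: a growing culture (S. aureus ATCC 29213 or B. subtilis 168) was exposed at time zero to 1×, 2× and 4× the MIC. Viable cell numbers were followed over 24 h, and the log reduction in viable count was recorded.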
# [20] = target: T1, Cell division protein FtsZ (Staphylococcus aureus); assay: Induction of recombinant Staphylococcus aureus FtsZ polymerization assessed as increase in bundling of protein protofilaments at 4 ug/ml preincubated for 10 mins followed by GTP addition and measured after 15 mins by transmission electron microscopic method
# Staphylococcus aureus [21] = assay: Bactericidal activity against Staphylococcus aureus ATCC 29213 assessed as reduction in bacterial load at MIC to 4 times MIC after 24 hrs relative to control; assay type: functional; in short: as §1
# [22] = target: T2, Cell division protein FtsZ (Bacillus subtilis (strain 168)) (UniProt P17865); assay: Inhibition of cell division function of FtsZ in Bacillus subtilis 168 assessed as increase in cell length at 2 ug/ml after 5 hrs by phase contrast light microscopic method; conditions: Bacillus subtilis subsp. subtilis str. 168
# T2 sequence (whole entry): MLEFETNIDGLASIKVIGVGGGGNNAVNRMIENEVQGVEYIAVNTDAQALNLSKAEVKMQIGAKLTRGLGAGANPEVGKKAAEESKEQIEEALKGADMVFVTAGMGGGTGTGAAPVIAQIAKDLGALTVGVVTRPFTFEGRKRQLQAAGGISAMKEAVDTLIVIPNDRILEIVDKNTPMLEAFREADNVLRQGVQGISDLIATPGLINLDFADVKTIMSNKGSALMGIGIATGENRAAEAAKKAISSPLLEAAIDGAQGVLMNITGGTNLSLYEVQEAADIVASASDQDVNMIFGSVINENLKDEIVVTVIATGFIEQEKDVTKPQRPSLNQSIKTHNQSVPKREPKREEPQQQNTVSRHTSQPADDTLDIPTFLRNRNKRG
# In short: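 B. subtilis 168 cells were grown with or without 2 μg mL–1 compound. Cell morphology, including filamentation, was then examined by microscopy.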
# [23] = target: T1, Cell division protein FtsZ (Staphylococcus aureus); assay: Induction of recombinant Staphylococcus aureus FtsZ polymerization assessed as increase in size of polymers at 4 ug/ml preincubated for 10 mins followed by GTP addition and measured after 15 mins by transmission electron microscopic method
SMILES,MIC90 (Enterococcus faecium [1]) [µg/mL],MIC90 (Staphylococcus aureus [2]) [µg/mL],MIC90 (Staphylococcus aureus [3]) [µg/mL],MIC90 (Staphylococcus aureus [4]) [µg/mL],MIC90 (Staphylococcus aureus [5]) [µg/mL],MIC90 (Escherichia coli) [µg/mL],MIC90 [7] [µg/mL],MIC90 (Staphylococcus aureus [8]) [µg/mL],MIC90 (Pseudomonas aeruginosa) [µg/mL],MIC90 (Staphylococcus aureus [9]) [µg/mL],MIC90 (Staphylococcus aureus [10]) [µg/mL],MIC90 (Bacillus subtilis [11]) [µg/mL],MIC90 (Klebsiella pneumoniae) [µg/mL],MIC90 (Enterococcus faecium [12]) [µg/mL],MIC90 (Staphylococcus aureus [13]) [µg/mL],MIC90 (Staphylococcus aureus [14]) [µg/mL],MIC90 (Enterococcus faecalis) [µg/mL],MIC90 (Staphylococcus aureus [15]) [µg/mL],MIC90 (Staphylococcus aureus [16]) [µg/mL],also measured
COc1cccc(OC)c1C(=O)N[C@@H]1C(=O)N2[C@@H]1SC(C)(C)[C@@H]2C(=O)O [METHICILLIN],1.5,512,256,< 1,512,3,0.75,512,> 256,1020,1020,< 1,> 256,1.5,256,512,0.75,6,1020,Activity [6]: inactive
O=C(O)C(=O)c1cn(Cc2ccccc2)c2ccc(-c3ccc(OC(F)(F)F)cc3)cc12 [TIPLASININ],4,4,4,2,4,> 48,2,2,> 48,4,4,2,> 48,4,2,4,4,2,4,Activity (Bacteria): Active; Activity [17]: Dose-dependent effect; inhibition [18]: Dose-dependent effect; Activity (Bacillus subtilis [19]): >3 deltalog10CFU/ml; Activity [20]: Active; Activity (Staphylococcus aureus [21]): >3 deltalog10CFU/ml; inhibition [22]: Active; Activity [23]: Active
CN[C@H](CC(C)C)C(=O)N[C@H]1C(=O)N[C@@H](CC(N)=O)C(=O)N[C@H]2C(=O)N[C@H]3C(=O)N[C@H](C(=O)N[C@H](C(=O)O)c4cc(O)cc(O)c4-c4cc3ccc4O)[C@H](O)c3ccc(c(Cl)c3)Oc3cc2cc(c3O[C@@H]2O[C@H](CO)[C@@H](O)[C@H](O)[C@H]2O[C@H]2C[C@](C)(N)[C@H](O)[C@H](C)O2)Oc2ccc(cc2Cl)[C@H]1O [VANCOMYCIN],> 96,,,,,,,,,,,,,,,,,,,
